Screening data (PubChem BioAssay)
ABCB1 block – human ABCB1 inhibition, ABCG2 as counter-screen; CCRF-Adr cells, JC-1 efflux, flow cytometry; inhibition, % at 6.6 µM; AID 1326; actives 0.067% (n = 190,000); in the data active = inhibition above about 40%;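 also: 0% = vehicle and 100% = reference inhibitor; higher value means more JC-1 retained so stronger ABCB1 efflux block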
PMI act – increases human mannose-6-phosphate isomerase activity. activation factor at 20 µM. purified human PMI, coupled resazurin fluorescence, 20 min; hits give high values; 1 = vehicle control, 0 substrate-free wells. AID 1214. actives 0.005% (n = 190,000). P34949;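 active = activation factor of 2 or more at 20 µM, relative to plate controls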
PMI act satM6P – increases human PMI activity with near-saturating mannose 6-phosphate; coupled PMI enzyme assay, resazurin fluorescence, 20 min; hits give high values; 1 = untreated enzyme, 0 = substrate-free blank; activation factor at 20 µM; actives 0.34% (n = 190,000); AID 1216;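 active = activation factor of 2 or more at 20 µM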
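Test system: human PMI in coupled enzyme assay; Input: PMI at 15 ng/mL final; Medium: HEPES buffer, pH 7.4; Schedule: 20 min incubation at room temperature; Technique: resorufin fluorescence at Ex 544/Em 590 nm; Compound: 20 µM single dose; Probe or stimulus: Near-saturating mannose-6-phosphate, 1.0 mM.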
ABCG2 block – human ABCG2 inhibition, ABCB1 as counter-screen; actives 0.1% (n = 190,000); IgMXP3 cells, JC-1 efflux, flow cytometry; inhibition, % at 6.6 µM; Q9UNQ0;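 active = inhibition above 80%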;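 also: 0% = DMSO and 100% = nicardipine control wells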
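Read-out basis: Efflux inhibition in percent versus controls | Test system: ABCG2 IgMXP3 and barcoded ABCB1 CCRF-Adr cell mix | Quantity: 3 million cells/mL in well | Schedule: 10 min at 25 °C | Control set: Nicardipine as high control, DMSO as low control | Reagent: JC-1 as fluorescent efflux pump substrate | Signal: Flow cytometry of retained JC-1 fluorescence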
Cl transport mod – modulates chloride dependent transport by human KCC2 | Q9H2X9 | KCC2 cells, thallium flux FluoZin-2 fluorescence | B-score of Tl+ flux slope (higher = more flux/activation; lower = inhibition) at 10 µM | actives 2.2% (n = 190,000);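 active = thallium flux slope and its plate-corrected score both differing from the plate sample mean at a set confidence after two filtering rounds, in either direction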;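 also: slope of fluorescence scaled to starting intensity during 10 to 20 s after thallium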
Target sequence (Q9H2X9 whole entry, looked up): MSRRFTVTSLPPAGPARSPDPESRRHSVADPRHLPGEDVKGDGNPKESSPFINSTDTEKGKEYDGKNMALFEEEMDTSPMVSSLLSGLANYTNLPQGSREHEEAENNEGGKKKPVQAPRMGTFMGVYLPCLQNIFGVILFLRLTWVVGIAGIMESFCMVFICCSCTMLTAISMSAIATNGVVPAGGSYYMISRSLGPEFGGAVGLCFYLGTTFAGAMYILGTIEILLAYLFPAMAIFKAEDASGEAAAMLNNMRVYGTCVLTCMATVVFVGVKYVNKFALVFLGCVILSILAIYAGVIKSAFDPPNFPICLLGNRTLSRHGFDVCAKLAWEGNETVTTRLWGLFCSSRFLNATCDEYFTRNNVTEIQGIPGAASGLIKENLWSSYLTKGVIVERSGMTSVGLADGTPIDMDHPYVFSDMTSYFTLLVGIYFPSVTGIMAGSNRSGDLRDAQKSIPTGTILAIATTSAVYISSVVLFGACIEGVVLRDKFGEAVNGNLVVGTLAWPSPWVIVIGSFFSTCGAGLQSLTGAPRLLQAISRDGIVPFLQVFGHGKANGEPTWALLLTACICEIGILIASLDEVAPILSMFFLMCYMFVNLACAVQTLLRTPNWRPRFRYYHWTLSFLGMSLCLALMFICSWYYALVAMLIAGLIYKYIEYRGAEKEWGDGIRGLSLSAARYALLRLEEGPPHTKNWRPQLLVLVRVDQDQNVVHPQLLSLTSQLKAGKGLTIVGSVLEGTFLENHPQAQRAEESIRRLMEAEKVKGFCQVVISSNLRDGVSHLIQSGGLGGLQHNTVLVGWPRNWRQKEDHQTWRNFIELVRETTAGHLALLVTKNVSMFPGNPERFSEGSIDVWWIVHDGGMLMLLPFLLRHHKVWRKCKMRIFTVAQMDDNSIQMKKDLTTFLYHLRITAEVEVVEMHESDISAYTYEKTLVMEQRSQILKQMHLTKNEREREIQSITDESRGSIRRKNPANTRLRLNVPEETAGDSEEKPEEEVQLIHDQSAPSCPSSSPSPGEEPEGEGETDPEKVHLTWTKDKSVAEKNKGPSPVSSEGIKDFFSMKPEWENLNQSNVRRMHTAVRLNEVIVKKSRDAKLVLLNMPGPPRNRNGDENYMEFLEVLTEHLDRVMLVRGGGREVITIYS
ROMK primary – modulates human ROMK potassium channel activity | actives 2% (n = 130,000) | P48048 | Tet-inducible ROMK, thallium flux fluorescence; actives lie on both sides | B-score at 10 µM;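 active = signal ratio slope over the read window, or its plate-corrected B-score, at least 3 SD from the plate mean, either direction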;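 also: B-score of the F/F0 ratio slope over 7 to 12 s after thallium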
ABCB1 confirm – inhibits human ABCB1 efflux, confirmed at single point. shares compounds with ABCG2 block. CCRF-Adr cells, JC-1 efflux, flow cytometry. inhibition, % at 6.6 µM. actives 7% (n = 270);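 active = inhibition of pump activity above 50%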;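 also: 0% = DMSO and 100% = nicardipine full pump inhibition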
ABCG2 single pt – confirmation of human ABCG2 transporter inhibitors, ABCB1 counter-screen | IgMXP3 cells, JC-1 efflux, flow cytometry | shares compounds with ABCG2 block | inhibition, % at 6.6 µM | actives 6% (n = 270);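 active = inhibition above 50%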;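 also: 0% = DMSO wells and 100% = nicardipine pump inhibitor wells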
IgMXP3 fluor – compound fluoresces at 488/530 nm in IgMXP3 cells. actives 30% (n = 270). compound autofluorescence 488/530 nm, flow; hits give high values. shares compounds with ABCG2 block. fluorescence at 6.6 µM;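 active = fluorescence in ABCG2-expressing cells above the plate's control-well mean plus 3 SD, cut at about 15 in these data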;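 also: median cell fluorescence with compound minus that of DMSO-treated control cells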
CCRF autofluor – CCRF-Adr autofluorescence flag for ABCB1 confirmation; fluorescence at 6.6 µM; actives 30% (n = 270); CCRF-Adr cells, compound autofluorescence 488/530 nm, flow cytometry; hits give high values; shares compounds with ABCG2 block;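 active = fluorescence beyond the plate control mean plus 3 SD, with a fluorescence-to-maximum score over 2, cut at about 25 in these data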
KCC2 sec1 – confirmation of human KCC2 transport modulators; HEK293-KCC2, thallium flux, FluoZin2 fluorescence; hits give high values; normalised thallium flux (F/F0 slope) at 10 µM; actives 15% (n = 3,700); shares compounds with Cl transport mod; AID 1713;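 active = thallium flux slope above the same plate's solvent-only control mean plus 3 SD; inconclusive = the two replicate wells disagree; inactive = no significant difference from solvent-only control wells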
KCC2 bumet counter – bumetanide-insensitive thallium flux in KCC2 cells with ouabain, counter-screen; shares compounds with Cl transport mod; AID 1714; HEK293-KCC2 + bumetanide/ouabain, thallium flux FluoZin2; hits give high values; actives 49% (n = 3,700); normalized thallium flux at 10 µM;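 active = thallium entry rate above the same plate's blocked-transporter control wells by more than 3 SD; inconclusive = the two repeat wells disagree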;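 also: raw slope of fluorescence over initial fluorescence between 10 and 20 s after thallium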
KCC2 secondary2 – confirmation of human KCC2 transport modulators; HEK293-KCC2, thallium flux FluoZin2 fluorescence; actives lie on both sides; F/F0 rise rate, 10–20 s post-thallium; normalized thallium flux at 10 µM; shares compounds with Cl transport mod; AID 1715; actives 23% (n = 3,700);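 active = thallium flux slope more than 3 SD above or below the plate's solvent-only control mean, mostly below; inconclusive = the two repeat wells disagreed; inactive = no significant shift from solvent-only controls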;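 also: raw slope with 0.1% DMSO as baseline and bumetanide as block control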
HEK counter1 – parental HEK flux effect, counter-screen; shares compounds with Cl transport mod; thallium flux rate (normalised fluorescence) at 10 µM; actives 46% (n = 3,700); HEK293 parental cells, thallium flux FluoZin2, ouabain; baseline-ratio fluorescence slope, 10–20 s after thallium;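 active = thallium flux rate significantly above the same plate's solvent-only control wells, beyond their mean plus 3 SD; inconclusive = the two replicate wells gave conflicting results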
KCC2 ouabain – confirmation of human KCC2 modulators with ouabain; shares compounds with Cl transport mod; HEK293-KCC2, thallium flux FluoZin2 fluorescence; bidirectional: low = inhibitor, high = activator; AID 1717; actives 48% (n = 3,700); raw Tl+ flux slope (below DMSO = inhibition, above = activation) at 10 µM;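 active = thallium flux slope beyond 3 SD from same-plate DMSO control mean in most replicates, usually higher, sometimes lower; inconclusive = repeat tests gave conflicting results; inactive = no significant difference from controls in most replicates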;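 also: slope of initial-normalized fluorescence between seconds 10 and 20 after thallium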
HEK293 Tl flux2 – acts in parental HEK cells, second KCC2 counter-screen; actives 33% (n = 3,700); thallium flux slope at 10 µM; HEK293 parental, thallium flux FluoZin-2 fluorescence slope; shares compounds with Cl transport mod; AID 1718;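 active = thallium flux slope above the same plate's solvent-control mean plus 3 SD in both duplicate wells; inconclusive = duplicate wells that disagreed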;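 also: run without ouabain in cells lacking the KCC2 cotransporter; slope of fluorescence scaled to its starting value between 10 and 20 s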
* = called active by the depositor; ? = inconclusive; nt = no result shown. Rows were chosen to be rich in hits. Some 3.3% of all compounds tested hit in one or more screens of this group.

SMILES	ABCB1 block	PMI act	PMI act satM6P	ABCG2 block	Cl transport mod	ROMK primary	others
Cn1cc2c([N+](=O)[O-])cc([N+](=O)[O-])cc2n1	0	1	0.6	9	-0.048	0
CC1=CC(=C2C(=O)NC(=S)NC2=O)C=C(C(F)(F)F)N1Cc1ccccc1	1	1.7	2*	4	0.86	0.32
CCCCNC(=O)Nc1ccc(C(O)(C(=O)OCC)C(F)(F)F)cc1 (stereo not given)	0	1	1	43	-4.7*	-0.59	KCC2 sec1=0.0078;KCC2 bumet counter=0.0069;KCC2 secondary2=0.032;HEK counter1=?;KCC2 ouabain=0.022;HEK293 Tl flux2=0.0099
O=C1N(CN2CCOCC2)c2ccccc2C1(O)c1c[nH]c2ccccc12 (stereo not given)	1	0.9	0.9	2	nt	nt	KCC2 sec1=0.0091;KCC2 bumet counter=?;KCC2 secondary2=0.03;HEK counter1=0.0074;KCC2 ouabain=0.021;HEK293 Tl flux2=0.011
O=c1c2cc(Br)ccc2[nH]c(=S)n1-c1ccccc1	1	1	1	10	20*	0.39	KCC2 sec1=0.008;KCC2 bumet counter=0.027*;KCC2 secondary2=0.042*;HEK counter1=0.022*;KCC2 ouabain=0.033*;HEK293 Tl flux2=0.023*
CCOC(=O)C(NC(C)=O)C(OC(C)=O)c1cccc(N(CCCl)CCCl)c1 (stereo not given)	0	1.6	2*	1	0.15	nt
Cc1occc1C(=O)N1CCC2(CC1)OCCO2	0	1.1	1.2	-3	-1.7	nt
CCC1CCCCN1CC(=O)c1ccc(OC(F)F)cc1 (stereo not given)	0	1.3	1.4	0	0.036	nt
Cc1cc(Cl)ccc1C(=O)C1CCCN(C2CCSCC2)C1 (stereo not given)	5	1.1	1.1	13	-1.2	-1.6
CCCC(=O)N(C)C1=Nc2ccc(Cl)cc2C(c2ccccc2)=[N+]([O-])C1	nt	nt	nt	nt	-0.19	nt
CCn1cc(/C=c2/sc3n(c2=O)C2c4ccccc4OC(C)(N=3)C2C(=O)OC)c(C)n1 (stereo not given)	53*	1	1	26	-0.55	0.06	ABCB1 confirm=14;ABCG2 single pt=12;IgMXP3 fluor=18*;CCRF autofluor=13
C=CCn1c(O)c(C(C)=NCc2cc(OC)cc(OC)c2)c(=O)[nH]c1=O	0	1.1	1	3	-0.82	nt
Cn1cnc([N+](=O)[O-])c1Sc1ccc([N+](=O)[O-])cc1	-1	1.4	2*	-3	0.72	-1.1
O=c1c2ccccc2[nH]c(=S)n1-c1ccc(Br)cc1	0	1.1	1.1	0	20*	-0.65	KCC2 sec1=0.0064;KCC2 bumet counter=0.041*;KCC2 secondary2=0.042*;HEK counter1=0.028*;KCC2 ouabain=0.044*;HEK293 Tl flux2=0.027*
O=C1NC(=O)C(=Cc2coc3ccccc3c2=O)C(=O)N1	0	1.3	1.4	4	-4.1*	-0.58	KCC2 sec1=0.0058;KCC2 bumet counter=0.0058*;KCC2 secondary2=?;HEK counter1=0.0059*;KCC2 ouabain=0.014*;HEK293 Tl flux2=0.0099
Nc1ccccc1C(=O)OCC(=O)N1CCc2ccccc21	1	1	1	48	nt	-0.43	KCC2 sec1=0.0062;KCC2 bumet counter=?;KCC2 secondary2=0.03;HEK counter1=?;KCC2 ouabain=0.013*;HEK293 Tl flux2=0.011
COc1cc2c(cc1OC)-c1c(OC)c(OC)cc3c1[C@H](C2)[N+](C)(C)CC3	1	1	0.9	-2	3.1*	-0.24	KCC2 sec1=0.0075;KCC2 bumet counter=?;KCC2 secondary2=0.029;HEK counter1=0.0076;KCC2 ouabain=0.018;HEK293 Tl flux2=0.011
Cc1cccc(N2C(=O)NC(=O)/C(=C\c3ccc4c(c3)CCCN4Cc3ccccc3)C2=O)c1	50*	1.2	1.3	64	0.51	0.84	ABCB1 confirm=1;ABCG2 single pt=-1;IgMXP3 fluor=14*;CCRF autofluor=59*
CCCCCCN=Cc1c(O)n(C)c(=O)n(C)c1=O	0	1	1.1	2	0.67	nt
C=CC1CN2CCC1CC2c1[nH]c2ccccc2c1CCO (stereo not given)	0	1.1	1	-2	0.95	nt
CC1=NN(c2ccccc2)C(=O)C1/C=C1/C(=O)NC(=O)N(c2cccc(C)c2)C1=O (stereo not given)	0	1	1	0	-0.13	nt
CCOP(=O)(Cc1cc(C(C)=O)c(C)o1)OCC	nt	nt	nt	nt	0.049	nt
CNC(=O)Oc1ccc2c(c1)C(=O)c1ccccc1CO2	0	0.9	0.9	0	0.067	-1
O=c1[nH]c(=S)[nH]c(O)c1N=Nc1ccc(OC(F)F)cc1	-1	1	0.9	5	42*	0.85	KCC2 sec1=?;KCC2 bumet counter=0.073*;KCC2 secondary2=0.035;HEK counter1=0.011*;KCC2 ouabain=0.069*;HEK293 Tl flux2=0.011
CC(=O)c1ccc(OC(C)C)c(Cc2c(O)[nH]c(=S)[nH]c2=O)c1	-1	1.5	2.1*	-1	0.11	0.0044
O=c1c(C=NCc2cccs2)c(O)n(C2CCCCC2)c(=O)n1C1CCCCC1	1	1	1	1	-3*	-1	KCC2 sec1=?;KCC2 bumet counter=0.0044;KCC2 secondary2=0.03;HEK counter1=0.0072;KCC2 ouabain=0.02;HEK293 Tl flux2=0.01
CC1(C)C2([N+](=O)[O-])CN3CN(C2)CC1([N+](=O)[O-])C3	1	0.9	0.7	4	0.19	0.37
